Measured values: ChEMBL document CHEMBL1140488, “Influence of 6 or 8-substitution on the antiviral activity of 3-phenethylthiomethylimidazo[1,2-a]pyridine against human cytomegalovirus (HCMV) and varicella-zoster virus (VZV)” (Bioorg Med Chem, 2007)
Values after ≈ are worked out from the molar mass of the structure shown.

How the values were obtained:
Human alphaherpesvirus 3 [1] = experiment: Antiviral activity against TK- VZV 07/1 in HEL cells assessed as reduction of virus plaque formation; format: functional, organism-based; conditions: Human alphaherpesvirus 3, 07/1, HEL
[2] = Cytotoxicity against HEL cells assessed as reduction of cell growth after 3 days; format: cell-based; conditions: human
Procedure, shortened: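 HEL cell suspensions were added to wells holding serial concentrations of compound and incubated 3 days at 37 °C in humidified CO2. Viable cells were then counted with a Coulter Counter. CC50 is the concentration reducing viable cell number by 50%.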

Human betaherpesvirus 5 [3] = experiment: Antiviral activity against HCMV Davis in HEL cells assessed as reduction of virus plaque formation after 5 days; format: functional, organism-based; conditions: Human betaherpesvirus 5, Davis, 120 h
Procedure, shortened: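 Confluent human embryonic lung (HEL) cell monolayers in microtiter plates were inoculated with 100 PFU of HCMV (AD169 or Davis) and left 2 h for adsorption. Residual virus was then removed and compound was added at varying concentrations. Viral cytopathicity was read once it reached completion in untreated infected controls.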

Human alphaherpesvirus 3 [4] = experiment: Antiviral activity against TK+ VZV OKA in HEL cells assessed as reduction of virus plaque formation; format: functional, organism-based; conditions: Human alphaherpesvirus 3, OKA
[5] = Cytotoxicity against HEL cells assessed as alteration in cell morphology after 3 days; format: cell-based; conditions: human
Procedure, shortened: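 HEL cell cultures exposed to compound were inspected by microscope for altered morphology. MCC is the minimum concentration causing a microscopically detectable alteration of cell morphology.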

Human betaherpesvirus 5 [6] = experiment: Antiviral activity against HCMV AD169 in HEL cells assessed as reduction of virus plaque formation after 5 days; format: functional, organism-based; conditions: Human betaherpesvirus 5, AD169, HEL, 120 h
Procedure, shortened: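 Confluent human embryonic lung (HEL) cell monolayers in microtiter plates were inoculated with 100 PFU of HCMV (AD169 or Davis) and left 2 h for adsorption. Residual virus was then removed and compound was added at varying concentrations. Viral cytopathicity was read once it reached completion in untreated infected controls. EC50 is the concentration inhibiting cytopathicity by 50%.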

Row | Compound | EC50 (Human alphaherpesvirus 3 [1]) | CC50 at 72 h [2] | EC50 (Human betaherpesvirus 5 [3]) | EC50 (Human alphaherpesvirus 3 [4]) | MCC at 72 h [5] | EC50 (Human betaherpesvirus 5 [6])
1 | Cc1cc(-c2ccccc2O)cn2c(CSCCc3ccccc3)cnc12 | > 20 mg/L | > 50 mg/L | > 100 mg/L | > 20 mg/L | 100 µg/mL | > 100 mg/L
2 | Cc1cc(-c2cccc(O)c2)cn2c(CSCCc3ccccc3)cnc12 | 3.7 mg/L (≈ 9.88 µM) | 50 mg/L (≈ 134 µM) | 2.2 mg/L (≈ 5.87 µM) | 2.4 mg/L (≈ 6.41 µM) | 20 µg/mL | 2.2 mg/L (≈ 5.87 µM)
3 | Cc1cc(-c2ccc(O)cc2)cn2c(CSCCc3ccccc3)cnc12 | > 100 mg/L | > 50 mg/L | > 100 mg/L | > 20 mg/L | ≥ 100 µg/mL | > 100 mg/L
4 | COc1cccc(-c2cc(C)c3ncc(CSCCc4ccccc4)n3c2)c1 | > 4 mg/L | 36 mg/L (≈ 92.7 µM) | 2.5 mg/L (≈ 6.43 µM) | > 4 mg/L | 20 µg/mL | 2.2 mg/L (≈ 5.66 µM)
5 | COc1cccc(-c2cc(C)cn3c(CSCCc4ccccc4)cnc23)c1 | 10.3 mg/L (≈ 26.5 µM) | > 50 mg/L | 10.9 mg/L (≈ 28.1 µM) | 8.3 mg/L (≈ 21.4 µM) | 100 µg/mL | 10.9 mg/L (≈ 28.1 µM)
6 | Cc1cc(-c2cccc([N+](=O)[O-])c2)cn2c(CSCCc3ccccc3)cnc12 | 8.3 mg/L (≈ 20.6 µM) | 43 mg/L (≈ 107 µM) | 4 mg/L (≈ 9.91 µM) | 5.6 mg/L (≈ 13.9 µM) | ≥ 100 µg/mL | 7.6 mg/L (≈ 18.8 µM)
7 | Cc1cc(-c2cccc([N+](=O)[O-])c2)c2ncc(CSCCc3ccccc3)n2c1 | > 20 mg/L | 47 mg/L (≈ 116 µM) | > 100 mg/L | > 20 mg/L | 100 µg/mL | > 100 mg/L
8 | Cc1cc(-c2ccc(C#N)cc2)cn2c(CSCCc3ccccc3)cnc12 | 2 mg/L (≈ 5.21 µM) | 10.6 mg/L (≈ 27.6 µM) | 2.5 mg/L (≈ 6.52 µM) | 2.2 mg/L (≈ 5.74 µM) | ≥ 20 µg/mL | 1.8 mg/L (≈ 4.69 µM)
9 | Cc1cc(-c2cccc(F)c2)c2ncc(CSCCc3ccccc3)n2c1 | > 4 mg/L | 35 mg/L (≈ 93 µM) | 2.2 mg/L (≈ 5.84 µM) | > 4 mg/L | 20 µg/mL | 2.2 mg/L (≈ 5.84 µM)
10 | c1ccc(CCSCc2cnc3ccc(-c4ccccc4)cn23)cc1 | > 0.8 mg/L | 9.9 mg/L (≈ 28.7 µM) | > 0.8 mg/L | 0.74 mg/L (≈ 2.15 µM) | 4 µg/mL | > 0.8 mg/L
11 | Cc1cc(-c2ccccc2)c2ncc(CSCCc3ccccc3)n2c1 | > 4 mg/L | 33 mg/L (≈ 92 µM) | > 4 mg/L | > 4 mg/L | 20 µg/mL | > 4 mg/L
12 | Cc1cc(-c2ccsc2)cn2c(CSCCc3ccccc3)cnc12 | 1.8 mg/L (≈ 4.94 µM) | > 50 mg/L | 1.8 mg/L (≈ 4.94 µM) | 1.7 mg/L (≈ 4.66 µM) | ≥ 4 µg/mL | > 0.8 mg/L
13 | Cc1cc(-c2cccs2)cn2c(CSCCc3ccccc3)cnc12 | > 4 mg/L | 32 mg/L (≈ 87.8 µM) | 2.2 mg/L (≈ 6.04 µM) | 4 mg/L (≈ 11 µM) | 20 µg/mL | 2.2 mg/L (≈ 6.04 µM)
14 | Cc1cc(-c2cccs2)c2ncc(CSCCc3ccccc3)n2c1 | 4 mg/L (≈ 11 µM) | > 50 mg/L | 2.2 mg/L (≈ 6.04 µM) | 7.8 mg/L (≈ 21.4 µM) | 100 µg/mL | 2.5 mg/L (≈ 6.86 µM)
15 | Cc1cc(Br)cn2c(CSCCc3ccccc3)cnc12 | 1.1 mg/L (≈ 3.04 µM) | 28 mg/L (≈ 77.5 µM) | 0.13 mg/L (≈ 0.36 µM) | 0.48 mg/L (≈ 1.33 µM) | ≥ 2 µg/mL | 0.32 mg/L (≈ 0.886 µM)
16 | Cc1cc(-c2ccccc2)cn2c(CSCCc3ccccc3)cnc12 | > 4 mg/L | 31 mg/L (≈ 86.5 µM) | 2.2 mg/L (≈ 6.14 µM) | 3.6 mg/L (≈ 10 µM) | 20 µg/mL | 2 mg/L (≈ 5.58 µM)
17 | Cc1cc(-c2ccsc2)c2ncc(CSCCc3ccccc3)n2c1 | 8.6 mg/L (≈ 23.6 µM) | > 50 mg/L | 2.5 mg/L (≈ 6.86 µM) | 8.9 mg/L (≈ 24.4 µM) | 100 µg/mL | 2.5 mg/L (≈ 6.86 µM)
18 | Cc1cc(I)c2ncc(CSCCc3ccccc3)n2c1 | 2.6 mg/L (≈ 6.37 µM) | > 50 mg/L | 1.8 mg/L (≈ 4.41 µM) | 2.6 mg/L (≈ 6.37 µM) | ≥ 4 µg/mL | > 0.8 mg/L
19 | COc1ccc(-c2cc(C)cn3c(CSCCc4ccccc4)cnc23)cc1 | 3.1 mg/L (≈ 7.98 µM) | 19.6 mg/L (≈ 50.4 µM) | 2.2 mg/L (≈ 5.66 µM) | 2 mg/L (≈ 5.15 µM) | 20 µg/mL | 2.2 mg/L (≈ 5.66 µM)
20 | Cc1cc(-c2cccc(C#N)c2)cn2c(CSCCc3ccccc3)cnc12 | 81 mg/L (≈ 211 µM) | > 50 mg/L | 2.5 mg/L (≈ 6.52 µM) | > 100 mg/L | > 100 µg/mL | 2.2 mg/L (≈ 5.74 µM)
21 | Cc1cc(I)cn2c(CSCCc3ccccc3)cnc12 | 0.43 mg/L (≈ 1.05 µM) | > 50 mg/L | 0.12 mg/L (≈ 0.294 µM) | 0.68 mg/L (≈ 1.67 µM) | ≥ 0.8 µg/mL | > 0.16 mg/L
22 | Cc1cc(-c2cccc(O)c2)c2ncc(CSCCc3ccccc3)n2c1 | 2.9 mg/L (≈ 7.74 µM) | 11.4 mg/L (≈ 30.4 µM) | > 4 mg/L | 1.6 mg/L (≈ 4.27 µM) | 20 µg/mL | > 4 mg/L
23 | Cc1cc(-c2ccc(O)cc2)c2ncc(CSCCc3ccccc3)n2c1 | 2.7 mg/L (≈ 7.21 µM) | 13.7 mg/L (≈ 36.6 µM) | 2.2 mg/L (≈ 5.87 µM) | 1.7 mg/L (≈ 4.54 µM) | 20 µg/mL | 2.2 mg/L (≈ 5.87 µM)
24 | COc1ccc(-c2cc(C)c3ncc(CSCCc4ccccc4)n3c2)cc1 | > 4 mg/L | 25.8 mg/L (≈ 66.4 µM) | 2.2 mg/L (≈ 5.66 µM) | 2.4 mg/L (≈ 6.18 µM) | 20 µg/mL | 3.1 mg/L (≈ 7.98 µM)
25 | Nc1nc2c(ncn2COCCO)c(=O)[nH]1 [ACYCLOVIR] | – | > 200 mg/L | – | – | > 400 µg/mL | –
26 | O=c1[nH]c(=O)n([C@H]2C[C@H](O)[C@@H](CO)O2)cc1/C=C/Br [BRIVUDINE] | 362 mg/L (≈ 1090 µM) | – | – | 0.0038 mg/L (≈ 0.0114 µM) | > 400 µg/mL | –
27 | Nc1ccn(C[C@@H](CO)OCP(=O)(O)O)c(=O)n1.O.O [CIDOFOVIR] | – | 47 mg/L | 0.12 mg/L | – | ≥ 100 µg/mL | 0.1 mg/L
28 | Nc1nc2c(ncn2COC(CO)CO)c(=O)[nH]1 [GANCICLOVIR] | – | 146 mg/L (≈ 572 µM) | – | – | 100 µg/mL | 0.51 mg/L (≈ 2 µM)
